Experimental data published in ChEMBL document CHEMBL3632558, “Synthesis, antimycobacterial and antibacterial activity of l-[(1R,2S)-2-fluorocyclopropyl]naphthyridone derivatives containing an oxime-functionalized pyrrolidine moiety” (2015).
≈ marks a conversion by molar mass, not a printed value.

Columns and labels:
Type in all cases: functional
Staphylococcus aureus [1] = assay: Antibacterial activity against methicillin-sensitive Staphylococcus aureus 14-3 after 18 to 24 hrs
Outline: (§1)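 MIC by standard NCCLS reference procedure (M100-S11); lowest concentration of compound inhibiting visible bacterial growth after incubation at 35 °C for 18–24 h, read as complete inhibition of growth. Ciprofloxacin, levofloxacin and moxifloxacin run alongside as reference agents.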

Klebsiella pneumoniae [2] = assay: Antibacterial activity against Klebsiella pneumoniae 14-3 after 18 to 24 hrs; outline: as §1
Klebsiella pneumoniae [3] = assay: Antibacterial activity against Klebsiella pneumoniae 14-2 after 18 to 24 hrs; outline: as §1
[4] = tested on: Staphylococcus epidermidis; assay: Antibacterial activity against methicillin-resistant Staphylococcus epidermidis 14-39 after 18 to 24 hrs
Klebsiella pneumoniae [5] = assay: Antibacterial activity against ESBL-positive Klebsiella pneumoniae 14-18 after 18 to 24 hrs; outline: as §1
[6] = tested on: Staphylococcus epidermidis; assay: Antibacterial activity against methicillin-resistant Staphylococcus epidermidis 14-21 after 18 to 24 hrs
Staphylococcus aureus [7] = assay: Antibacterial activity against methicillin-sensitive Staphylococcus aureus 14-1 after 18 to 24 hrs; outline: as §1
Enterococcus faecium [8] = assay: Antibacterial activity against Enterococcus faecium 14-2 after 18 to 24 hrs; outline: as §1
Enterococcus faecium [9] = assay: Antibacterial activity against Enterococcus faecium 14-1 after 18 to 24 hrs; outline: as §1
Pseudomonas aeruginosa [10] = assay: Antibacterial activity against Pseudomonas aeruginosa ATCC 27853 after 18 to 24 hrs; outline: as §1
Pseudomonas aeruginosa [11] = assay: Antibacterial activity against Pseudomonas aeruginosa 14-19 after 18 to 24 hrs; outline: as §1
[12] = tested on: Staphylococcus epidermidis; assay: Antibacterial activity against methicillin-resistant Staphylococcus epidermidis 14-37 after 18 to 24 hrs
Staphylococcus aureus [13] = assay: Antibacterial activity against methicillin-resistant Staphylococcus aureus 14-5 after 18 to 24 hrs
Enterococcus faecium [14] = assay: Antibacterial activity against Enterococcus faecium 14-6 after 18 to 24 hrs; outline: as §1
Escherichia coli [15] = assay: Antibacterial activity against ESBL-positive Escherichia coli 14-2 after 18 to 24 hrs; outline: as §1
Klebsiella pneumoniae [16] = assay: Antibacterial activity against ESBL-positive Klebsiella pneumoniae 14-17 after 18 to 24 hrs; outline: as §1
Pseudomonas aeruginosa [17] = assay: Antibacterial activity against Pseudomonas aeruginosa 14-15 after 18 to 24 hrs; outline: as §1
Staphylococcus aureus [18] = assay: Antibacterial activity against methicillin-resistant Staphylococcus aureus 14-4 after 18 to 24 hrs
Klebsiella pneumoniae [19] = assay: Antibacterial activity against Klebsiella pneumoniae 14-1 after 18 to 24 hrs; outline: as §1
Staphylococcus aureus [20] = assay: Antibacterial activity against Staphylococcus aureus CMCC 26003 after 18 to 24 hrs; outline: as §1
Enterococcus faecalis [21] = assay: Antibacterial activity against Enterococcus faecalis 14-1 after 18 to 24 hrs; outline: as §1
Klebsiella pneumoniae [22] = assay: Antibacterial activity against ESBL-positive Klebsiella pneumoniae 14-19 after 18 to 24 hrs; outline: as §1
Escherichia coli [23] = assay: Antibacterial activity against Escherichia coli 14-2 after 18 to 24 hrs; outline: as §1
Enterococcus faecium [24] = assay: Antibacterial activity against Enterococcus faecium 14-5 after 18 to 24 hrs; outline: as §1
[25] = tested on: Staphylococcus epidermidis; assay: Antibacterial activity against methicillin-sensitive Staphylococcus epidermidis 14-2 after 18 to 24 hrs; outline: as §1
Escherichia coli [26] = assay: Antibacterial activity against Escherichia coli 14-1 after 18 to 24 hrs; outline: as §1
Klebsiella pneumoniae [27] = assay: Antibacterial activity against Klebsiella pneumoniae 14-4 after 18 to 24 hrs; outline: as §1
Pseudomonas aeruginosa [28] = assay: Antibacterial activity against Pseudomonas aeruginosa 14-16 after 18 to 24 hrs; outline: as §1
Pseudomonas aeruginosa [29] = assay: Antibacterial activity against Pseudomonas aeruginosa 14-9 after 18 to 24 hrs; outline: as §1
Staphylococcus aureus [30] = assay: Antibacterial activity against methicillin-sensitive Staphylococcus aureus 14-4 after 18 to 24 hrs; outline: as §1
Escherichia coli [31] = assay: Antibacterial activity against Escherichia coli ATCC 25922 after 18 to 24 hrs; outline: as §1
Escherichia coli [32] = assay: Antibacterial activity against ESBL-positive Escherichia coli 14-1 after 18 to 24 hrs; outline: as §1
[33] = tested on: Staphylococcus epidermidis; assay: Antibacterial activity against methicillin-resistant Staphylococcus epidermidis 14-22 after 18 to 24 hrs
[34] = tested on: Mycobacterium tuberculosis; assay: Antimycobacterial activity against Mycobacterium tuberculosis H37Rv ATCC 27294 by alamar blue assay
Outline: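 Microplate Alamar Blue Assay; MIC is the lowest concentration giving ≥90% reduction in fluorescence relative to the mean of replicate bacterium-only controls. MDR strain 6133 is resistant to isoniazid and rifampicin.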

Staphylococcus aureus [35] = assay: Antibacterial activity against methicillin-sensitive Staphylococcus aureus 14-2 after 18 to 24 hrs; outline: as §1
Pseudomonas aeruginosa [36] = assay: Antibacterial activity against Pseudomonas aeruginosa 14-14 after 18 to 24 hrs; outline: as §1
Enterococcus faecalis [37] = assay: Antibacterial activity against Enterococcus faecalis 14-2 after 18 to 24 hrs; outline: as §1
Streptococcus pneumoniae = assay: Antibacterial activity against Streptococcus pneumoniae ATCC 19615 after 18 to 24 hrs; outline: as §1

SMILES	MIC (Klebsiella pneumoniae [2]) [µg/mL]	MIC (Klebsiella pneumoniae [3]) [µg/mL]	MIC [4] [µg/mL]	MIC (Klebsiella pneumoniae [5]) [µg/mL]	MIC [6] [µg/mL]	MIC (Enterococcus faecium [9]) [µg/mL]	MIC [12] [µg/mL]	MIC (Enterococcus faecium [14]) [µg/mL]	MIC (Klebsiella pneumoniae [16]) [µg/mL]	MIC (Staphylococcus aureus [18]) [µg/mL]	MIC (Klebsiella pneumoniae [19]) [µg/mL]	MIC (Enterococcus faecalis [21]) [µg/mL]	MIC (Klebsiella pneumoniae [22]) [µg/mL]	MIC (Enterococcus faecium [24]) [µg/mL]	MIC [25] [µg/mL]	MIC (Klebsiella pneumoniae [27]) [µg/mL]	MIC (Staphylococcus aureus [30]) [µg/mL]	MIC (Escherichia coli [31]) [µg/mL]	MIC [33] [µg/mL]	MIC90 [34] [µg/mL]	further results
NCC1CN(c2nc3c(cc2F)c(=O)c(C(=O)O)cn3[C@@H]2C[C@@H]2F)C/C1=N\OCc1ccc(F)cc1 (some centres undefined)	64 (≈ 128 µM)	> 128	16 (≈ 31.9 µM)	16 (≈ 31.9 µM)	8 (≈ 16 µM)	1 (≈ 1.99 µM)	8 (≈ 16 µM)	8 (≈ 16 µM)	8 (≈ 16 µM)	32 (≈ 63.8 µM)	64 (≈ 128 µM)	64 (≈ 128 µM)	64 (≈ 128 µM)	8 (≈ 16 µM)	64 (≈ 128 µM)	128 (≈ 255 µM)	< 0.008	< 0.008	8 (≈ 16 µM)	< 0.25	MIC (Staphylococcus aureus [1]): < 0.008 µg/mL; MIC (Staphylococcus aureus [7]): 4 µg/mL (≈ 7.98 µM); MIC (Enterococcus faecium [8]): 2 µg/mL (≈ 3.99 µM); MIC (Pseudomonas aeruginosa [10]): 4 µg/mL (≈ 7.98 µM); MIC (Pseudomonas aeruginosa [11]): 16 µg/mL (≈ 31.9 µM); MIC (Staphylococcus aureus [13]): 16 µg/mL (≈ 31.9 µM); MIC (Escherichia coli [15]): 64 µg/mL (≈ 128 µM); MIC (Pseudomonas aeruginosa [17]): 16 µg/mL (≈ 31.9 µM); MIC (Staphylococcus aureus [20]): < 8 ng/mL; MIC (Escherichia coli [23]): 64 µg/mL (≈ 128 µM); MIC (Escherichia coli [26]): 64 µg/mL (≈ 128 µM); MIC (Pseudomonas aeruginosa [28]): 16 µg/mL (≈ 31.9 µM); MIC (Pseudomonas aeruginosa [29]): 8 µg/mL (≈ 16 µM); MIC (Escherichia coli [32]): 8 µg/mL (≈ 16 µM); MIC (Staphylococcus aureus [35]): < 0.008 µg/mL; MIC (Pseudomonas aeruginosa [36]): 16 µg/mL (≈ 31.9 µM); MIC (Enterococcus faecalis [37]): < 0.008 µg/mL; MIC (Streptococcus pneumoniae): 0.03 µg/mL (≈ 0.0598 µM)
NCC1CN(c2nc3c(cc2F)c(=O)c(C(=O)O)cn3[C@@H]2C[C@@H]2F)C/C1=N\OCc1ccc(Cl)cc1 (some centres undefined)	64 (≈ 124 µM)	128 (≈ 247 µM)	8 (≈ 15.4 µM)	8 (≈ 15.4 µM)	4 (≈ 7.72 µM)	2 (≈ 3.86 µM)	8 (≈ 15.4 µM)	8 (≈ 15.4 µM)	8 (≈ 15.4 µM)	16 (≈ 30.9 µM)	128 (≈ 247 µM)	32 (≈ 61.8 µM)	64 (≈ 124 µM)	4 (≈ 7.72 µM)	16 (≈ 30.9 µM)	128 (≈ 247 µM)	0.03 (≈ 0.0579 µM)	0.125 (≈ 0.241 µM)	4 (≈ 7.72 µM)	0.342 (≈ 0.66 µM)	MIC (Staphylococcus aureus [1]): 0.015 µg/mL (≈ 0.029 µM); MIC (Staphylococcus aureus [7]): 2 µg/mL (≈ 3.86 µM); MIC (Enterococcus faecium [8]): 2 µg/mL (≈ 3.86 µM); MIC (Pseudomonas aeruginosa [10]): 4 µg/mL (≈ 7.72 µM); MIC (Pseudomonas aeruginosa [11]): 8 µg/mL (≈ 15.4 µM); MIC (Staphylococcus aureus [13]): 32 µg/mL (≈ 61.8 µM); MIC (Escherichia coli [15]): 32 µg/mL (≈ 61.8 µM); MIC (Pseudomonas aeruginosa [17]): 8 µg/mL (≈ 15.4 µM); MIC (Staphylococcus aureus [20]): < 8 ng/mL; MIC (Escherichia coli [23]): 32 µg/mL (≈ 61.8 µM); MIC (Escherichia coli [26]): 32 µg/mL (≈ 61.8 µM); MIC (Pseudomonas aeruginosa [28]): 8 µg/mL (≈ 15.4 µM); MIC (Pseudomonas aeruginosa [29]): 4 µg/mL (≈ 7.72 µM); MIC (Escherichia coli [32]): 4 µg/mL (≈ 7.72 µM); MIC (Staphylococcus aureus [35]): < 0.008 µg/mL; MIC (Pseudomonas aeruginosa [36]): 8 µg/mL (≈ 15.4 µM); MIC (Enterococcus faecalis [37]): 0.125 µg/mL (≈ 0.241 µM); MIC (Streptococcus pneumoniae): 0.015 µg/mL (≈ 0.029 µM)
NCC1CN(c2nc3c(cc2F)c(=O)c(C(=O)O)cn3[C@@H]2C[C@@H]2F)C/C1=N\OCc1ccccc1 (some centres undefined)	–	–	–	–	–	–	–	–	–	–	–	–	–	–	–	–	–	–	–	0.5 (≈ 1.03 µM)	–
O=C(O)c1cn(C2CC2)c2cc(N3CCNCC3)c(F)cc2c1=O [CIPROFLOXACIN]	128 (≈ 386 µM)	16 (≈ 48.3 µM)	128 (≈ 386 µM)	0.25 (≈ 0.754 µM)	64 (≈ 193 µM)	64 (≈ 193 µM)	128 (≈ 386 µM)	> 128	4 (≈ 12.1 µM)	> 128	32 (≈ 96.6 µM)	128 (≈ 386 µM)	64 (≈ 193 µM)	128 (≈ 386 µM)	> 128	32 (≈ 96.6 µM)	0.5 (≈ 1.51 µM)	< 0.008	128 (≈ 386 µM)	–	MIC (Staphylococcus aureus [35]): 0.25 µg/mL (≈ 0.754 µM); MIC (Enterococcus faecalis [37]): 1 µg/mL (≈ 3.02 µM); MIC (Streptococcus pneumoniae): 2 µg/mL (≈ 6.04 µM)
